In ChEMBL document CHEMBL2146365, “Design and synthesis of EGFR dimerization inhibitors and evaluation of their potential in the treatment of psoriasis” (Bioorg Med Chem, 2012):
Activity calls are given as the source filed them. The rule behind the calls is not given here.

Legend:
[1] = Growth inhibition of HPV-16 transformed human CCD-1106 cells after 72 hrs by MTT assay; assay type: functional; conditions: CCD-1106, 72 h
Summary of the method: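 Cells were seeded at 10,000 cells/well in keratinocyte serum-free medium with L-glutamine, bovine pituitary extract and EGF, at 37 °C under 5% CO2, and attached overnight. Eight drug concentrations were run with six in-plate replicates, DMSO <1%, for 72 h. MTT (0.5 mg/ml) was added for 2 h, formazan was dissolved in 90% isopropanol/10% DMSO and A590 was read. Growth is expressed relative to the untreated control.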

[2] = molecular target: Epidermal growth factor receptor (Homo sapiens) (UniProt P00533); experiment: Inhibition of phosphorylated EGFR dimerization in HPV-16 transformed human CCD-1106 cells at 123.6 uM after 30 mins by densitometric analysis; assay type: cell-based
Epidermal growth factor receptor (Homo sapiens), sequence (P00533 whole entry): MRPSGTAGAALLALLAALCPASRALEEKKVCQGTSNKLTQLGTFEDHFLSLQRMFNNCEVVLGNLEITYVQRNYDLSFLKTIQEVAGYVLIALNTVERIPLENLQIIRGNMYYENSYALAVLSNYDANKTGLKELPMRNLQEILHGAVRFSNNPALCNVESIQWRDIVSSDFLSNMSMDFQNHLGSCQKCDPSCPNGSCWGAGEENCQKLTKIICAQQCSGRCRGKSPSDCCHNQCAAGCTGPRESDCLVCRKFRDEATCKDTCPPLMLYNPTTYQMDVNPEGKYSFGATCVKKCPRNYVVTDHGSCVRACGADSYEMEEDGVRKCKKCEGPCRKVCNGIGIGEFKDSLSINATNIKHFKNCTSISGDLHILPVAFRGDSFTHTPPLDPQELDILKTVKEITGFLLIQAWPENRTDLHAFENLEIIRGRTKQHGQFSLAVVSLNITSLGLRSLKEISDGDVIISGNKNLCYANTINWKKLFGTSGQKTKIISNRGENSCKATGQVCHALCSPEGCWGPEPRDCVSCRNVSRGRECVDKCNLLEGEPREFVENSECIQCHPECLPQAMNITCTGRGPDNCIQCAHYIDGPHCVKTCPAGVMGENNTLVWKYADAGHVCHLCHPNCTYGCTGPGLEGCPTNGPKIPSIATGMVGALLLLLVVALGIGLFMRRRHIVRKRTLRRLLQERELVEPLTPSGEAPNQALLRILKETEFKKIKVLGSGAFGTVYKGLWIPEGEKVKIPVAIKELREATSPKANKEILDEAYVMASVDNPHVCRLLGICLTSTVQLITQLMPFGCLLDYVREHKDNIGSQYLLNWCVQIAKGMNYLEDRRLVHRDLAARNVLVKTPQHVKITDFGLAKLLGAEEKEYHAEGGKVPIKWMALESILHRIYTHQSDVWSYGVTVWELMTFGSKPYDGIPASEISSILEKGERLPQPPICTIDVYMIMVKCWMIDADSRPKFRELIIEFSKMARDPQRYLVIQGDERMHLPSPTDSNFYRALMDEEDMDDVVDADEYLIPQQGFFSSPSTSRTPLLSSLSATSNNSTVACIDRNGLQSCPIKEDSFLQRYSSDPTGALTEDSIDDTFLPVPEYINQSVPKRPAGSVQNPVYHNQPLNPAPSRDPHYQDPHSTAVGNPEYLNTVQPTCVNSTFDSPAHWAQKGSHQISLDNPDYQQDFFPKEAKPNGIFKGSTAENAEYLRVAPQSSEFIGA
Summary of the method: (§1)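 CCD-1106 cells were exposed to compounds for 30 min at 37 °C, then stimulated with EGF 50 ng/mL for 10 min. They were cross-linked with 2 mM BS3 for 30 min at room temperature and quenched with Tris (pH 7.5). Lysates were run on SDS-PAGE and immunoblotted for phospho-EGFR (Tyr1173) and total EGFR. The ~340 kDa dimer band was quantified by densitometry against the no-inhibitor control.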

[3] = molecular target: Epidermal growth factor receptor (Homo sapiens) (UniProt P00533); experiment: Inhibition of EGFR-mediated ERK1 phosphorylation in HPV-16 transformed human CCD-1106 cells at 120.7 uM after 30 mins by densitometric analysis; assay type: cell-based
Summary of the method: (§2)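 CCD-1106 cells were treated with compound for 30 min at 37 °C, then stimulated with EGF. Lysates were separated by SDS-PAGE, blotted to nitrocellulose and blocked in 3% BSA/NaTT. Blots were probed with p-ERK (E-4) or p-p38 (D-8) antibodies, detected by ECL and quantified by densitometry.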

[4] = Antioxidant activity in bovine brain assessed as inhibition of iron-ascorbate-induced lipid peroxidation by thiobarbituric acid test; assay type: functional, tissue-based, Bos taurus
Summary of the method: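 Hit compounds were tested for inhibition of lipid peroxidation by the thiobarbituric acid (TBA) assay. Propyl gallate served as the standardizing positive control, tested at 100 µM.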

[5] = molecular target: Epidermal growth factor receptor (Homo sapiens) (UniProt P00533); experiment: Inhibition of EGFR-mediated ERK2 phosphorylation in HPV-16 transformed human CCD-1106 cells at 120.7 uM after 30 mins by densitometric analysis; assay type: cell-based; summary of the method: as §2
U-937 = experiment: Growth inhibition of human U937 cells after 72 hrs by Cell Titer 96 aqueous one solution assay; assay type: functional; conditions: U-937, 72 h
Summary of the method: (§3)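 Cells were grown in RPMI with 10% FBS, 2 mM L-glutamine and penicillin/streptomycin. They were seeded at 10,000 cells/well in round-bottom plates and exposed to compounds for 72 h (eight concentrations, six replicates). Cell Titer 96 AQueous One reagent was then added for 3 h at 37 °C and absorbance was read at 492 nm. Values are means, n = 6.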

HaCaT [6] = experiment: Cytotoxicity against human HaCaT cells assessed as LDH release after 24 hrs by CYTOX-96 assay; assay type: functional; conditions: read-out: LD50 (the source's name)
Summary of the method: (§4)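 LDH release was read with the CytoTox 96 kit following the kit protocol after 6 or 24 h drug exposure. Cells were seeded at 10,000/well and attached overnight. Eight concentrations were run with six in-plate replicates; DMSO was <1% in all wells, with medium-only blanks. LD₅₀ is reported as mean ± S.E.M., n = 6. CCD-1106 were grown in supplemented keratinocyte SFM; HaCaT in DMEM/10% FBS.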

HaCaT [7] = experiment: Growth inhibition of human HaCaT cells after 72 hrs by neutral red uptake assay; assay type: functional
Summary of the method: (§5)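 Neutral red uptake assay over 72 h. Cells were seeded at 10,000 cells/well and attached overnight, then exposed to eight concentrations with six replicates (DMSO <1%). CCD-1106 were grown in keratinocyte SFM with supplements. HaCaT were grown in DMEM with 10% FBS and 2 mM L-glutamine. NHEK (pooled adult) were grown in keratinocyte growth medium with supplement. Values are means, n = 6, against the untreated control.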

HaCaT [8] = experiment: Cytotoxicity against human HaCaT cells assessed as cell viability after 6 hrs by MTT assay; assay type: functional; conditions: read-out: LD50 (the source's name)
Summary of the method: (§6)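 Cells were plated at 10,000/well, attached overnight, and exposed 6 or 24 h to eight drug concentrations with six in-plate replicates (DMSO <1%). MTT (0.5 mg/ml in PBS) was added for 2 h at 37 °C, then dissolved in 90% isopropanol/10% DMSO, and A590 was read. Values were corrected against untreated controls. LD₅₀ is reported as mean ± S.E.M., n = 3.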

[9] = Cytotoxicity against HPV-16 transformed human CCD-1106 cells assessed as LDH release after 6 hrs by CYTOX-96 assay; assay type: functional; conditions: CCD-1106, 6 h, read-out: LD50 (the source's name); summary of the method: as §4
THP-1 = experiment: Growth inhibition of human THP1 cells after 72 hrs by Cell Titer 96 aqueous one solution assay; assay type: functional; conditions: THP-1, 72 h; summary of the method: as §3
[10] = Growth inhibition of human NHEK cells after 72 hrs by neutral red uptake assay; assay type: functional; summary of the method: as §5
HaCaT [11] = experiment: Cytotoxicity against human HaCaT cells assessed as cell viability after 24 hrs by MTT assay; assay type: functional; conditions: read-out: LD50 (the source's name); summary of the method: as §6
[12] = molecular target: Epidermal growth factor receptor (Homo sapiens) (UniProt P00533); experiment: Inhibition of phosphorylated EGFR dimerization in HPV-16 transformed human CCD-1106 cells at 348.8 uM after 30 mins by densitometric analysis; assay type: cell-based; summary of the method: as §1
[13] = Growth inhibition of HPV-16 transformed human CCD-1106 cells after 72 hrs by neutral red uptake assay; assay type: functional; conditions: CCD-1106, 72 h; summary of the method: as §5
[14] = Cytotoxicity against HPV-16 transformed human CCD-1106 cells assessed as cell viability after 6 hrs by MTT assay; assay type: functional; conditions: CCD-1106, 6 h, read-out: LD50 (the source's name); summary of the method: as §6
HaCaT [15] = experiment: Cytotoxicity against human HaCaT cells assessed as LDH release after 6 hrs by CYTOX-96 assay; assay type: functional; conditions: read-out: LD50 (the source's name); summary of the method: as §4
[16] = Cytotoxicity against HPV-16 transformed human CCD-1106 cells assessed as LDH release after 24 hrs by CYTOX-96 assay; assay type: functional; conditions: CCD-1106, 24 h, read-out: LD50 (the source's name); summary of the method: as §4
[17] = Cytotoxicity against HPV-16 transformed human CCD-1106 cells assessed as cell viability after 24 hrs by MTT assay; assay type: functional; conditions: CCD-1106, 24 h, read-out: LD50 (the source's name); summary of the method: as §6
[18] = molecular target: Epidermal growth factor receptor (Homo sapiens) (UniProt P00533); experiment: Inhibition of EGFR-mediated ERK1 phosphorylation in HPV-16 transformed human CCD-1106 cells at 153 uM after 30 mins by densitometric analysis; assay type: cell-based; summary of the method: as §2
[19] = molecular target: Epidermal growth factor receptor (Homo sapiens) (UniProt P00533); experiment: Inhibition of EGFR-mediated ERK2 phosphorylation in HPV-16 transformed human CCD-1106 cells at 153 uM after 30 mins by densitometric analysis; assay type: cell-based; summary of the method: as §2
[20] = molecular target: Epidermal growth factor receptor (Homo sapiens) (UniProt P00533); experiment: Inhibition of phosphorylated EGFR dimerization in HPV-16 transformed human CCD-1106 cells at 155.4 uM after 30 mins by densitometric analysis; assay type: cell-based; summary of the method: as §1
[21] = molecular target: Epidermal growth factor receptor (Homo sapiens) (UniProt P00533); experiment: Inhibition of phosphorylated EGFR dimerization in HPV-16 transformed human CCD-1106 cells at 118.1 uM after 30 mins by densitometric analysis; assay type: cell-based; summary of the method: as §1
[22] = molecular target: Epidermal growth factor receptor (Homo sapiens) (UniProt P00533); experiment: Inhibition of EGFR-mediated ERK2 phosphorylation in HPV-16 transformed human CCD-1106 cells at 111.8 uM after 30 mins by densitometric analysis; assay type: cell-based; summary of the method: as §2
[23] = molecular target: Epidermal growth factor receptor (Homo sapiens) (UniProt P00533); experiment: Inhibition of EGFR-mediated p38 phosphorylation in HPV-16 transformed human CCD-1106 cells at 111.8 uM after 30 mins by densitometric analysis; assay type: cell-based; summary of the method: as §2
[24] = molecular target: Epidermal growth factor receptor (Homo sapiens) (UniProt P00533); experiment: Inhibition of EGFR-mediated ERK1 phosphorylation in HPV-16 transformed human CCD-1106 cells at 111.8 uM after 30 mins by densitometric analysis; assay type: cell-based; summary of the method: as §2

SMILES: CCOc1cc(/C=N\Nc2nc3c(c(=O)n(C)c(=O)n3C)n2Cc2ccc(C)cc2)ccc1O
- GI50 ([1]; read-out: GI50): 9.75 µM
- GI50 ([1]; read-out: pGI50 (converted)): 9.77 µM

SMILES: CC(C)C(=O)NNC(=O)c1c(O)c2ccccc2n(C)c1=O
- inhibition [2]: 16%
- inhibition [3]: 42%
- IC50 [4]: 3410 µM
- GI50 ([1]; read-out: GI50): 14.9 µM
- inhibition [5]: 33%

SMILES: O=C1c2c(O)cccc2Cc2cccc(O)c21 [ANTHRALIN]
- GI50 (U-937): 5 µM
- CC50 (HaCaT [6]): 3 µM
- GI50 (HaCaT [7]): 0.7 µM
- CC50 (HaCaT [8]): 3 µM
- CC50 [9]: 310 µM
- GI50 (THP-1): 54 µM
- GI50 [10]: 0.5 µM
- CC50 (HaCaT [11]): 3 µM
- inhibition [12]: inactive
- GI50 [13]: 0.4 µM
- GI50 ([1]; read-out: GI50): 0.51 µM
- CC50 [14]: 53 µM
- CC50 (HaCaT [15]): 10 µM
- CC50 [16]: 442 µM
- CC50 [17]: 2 µM

SMILES: O=C(Nc1ccccc1C(=O)c1ccccc1)c1cc([N+](=O)[O-])cc([N+](=O)[O-])c1
- inhibition [18]: 28%
- IC50 [4]: 46700 µM
- inhibition [19]: 20%
- GI50 ([1]; read-out: GI50): 123 µM
- inhibition [20]: 52%

SMILES: CCOc1cc(/C=N\Nc2nc3c(c(=O)n(C)c(=O)n3C)n2Cc2ccccc2C(=O)O)cc(OCC)c1OCC
- GI50 ([1]; read-out: GI50): 117 µM
- GI50 ([1]; read-out: pGI50 (converted)): 117 µM

SMILES: CCOc1cc(/C=N\Nc2nc3c(c(=O)n(C)c(=O)n3C)n2Cc2ccccc2C(=O)O)ccc1O
- GI50 ([1]; read-out: GI50): 178 µM
- GI50 ([1]; read-out: pGI50 (converted)): 178 µM

SMILES: Cc1ccc(OCC(=O)N/N=C/c2c(OC(=O)c3ccccc3)ccc3ccccc23)cc1
- inhibition [21]: 42%
- IC50 [4]: 1250 µM
- inhibition [22]: 19%
- GI50 ([1]; read-out: GI50): 9.33 µM
- inhibition [23]: 12%
- inhibition [24]: 26%

SMILES: CCOC(=O)c1ccccc1Cn1c(N/N=C\c2ccc(O)c(OCC)c2)nc2c1c(=O)n(C)c(=O)n2C
- GI50 ([1]; read-out: GI50): 106 µM
- GI50 ([1]; read-out: pGI50 (converted)): 107 µM

SMILES: CCOc1cc(/C=N\Nc2nc3c(c(=O)n(C)c(=O)n3C)n2Cc2ccc([N+](=O)[O-])cc2)cc(OCC)c1OCC
- GI50 ([1]; read-out: GI50): 18.9 µM
- GI50 ([1]; read-out: pGI50 (converted)): 19.1 µM

SMILES: CCOc1cc(/C=N\Nc2nc3c(c(=O)n(C)c(=O)n3C)n2Cc2ccc(Cl)cc2)ccc1O
- GI50 ([1]; read-out: GI50): 5.21 µM
- GI50 ([1]; read-out: pGI50 (converted)): 5.25 µM
